# Source: PubChem BioAssay AID651942 (The Scripps Research Institute Molecular Screening Center, 2012)
# Active and inactive are the calls of the source.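 The calls were made as follows: active = inhibitor of the AddAB recombination enzyme whose half-maximal inhibitory concentration is at or below 10 µM; inactive = half-maximal inhibitory concentration above 10 µM.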
# Test system: E. coli V3065 expressing H. pylori AddAB, T4 phage, OD growth
# Assay: dose-dependent OD loss of phage-infected AddAB+ E. coli – absorbance, E. coli V3065, powder samples, round 2, AddAB inhibitor project, late-stage follow-up (AID 651942)
# Procedure, shortened: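 Test system: E. coli V3065 carrying H. pylori addAB+; Medium: Cation Mueller Hinton broth; Reagent: mutant T4 phage, MOI 0.02; Doses: 10-point threefold series from 118.6 µM; Incubation: 60 min preincubation, 18 h post-infection, 37 °C; Measured by: optical density at 600 nm as bacterial growth measure; Control set: ciprofloxacin reference; Replicates: triplicate.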
row,SMILES,IC50
1,CCn1cc(C(=O)O)c(=O)c2cnc(N3CCN(C(=S)Nc4cccc(C(F)(F)F)c4)CC3)nc21,1.03 µM
2,CCn1cc(C(=O)O)c(=O)c2cnc(N3CCN(C(=S)NCc4ccccc4)CC3)nc21,29.4 µM (inactive)
3,CCn1cc(C(=O)O)c(=O)c2cnc(N3CCN(C(=S)Nc4ccccc4F)CC3)nc21,7.65 µM
4,CCn1cc(C(=O)O)c(=O)c2cnc(N3CCN(C(=S)Nc4ccccc4OC)CC3)nc21,30.6 µM (inactive)
5,CCn1cc(C(=O)O)c(=O)c2cnc(N3CCN(C(=S)Nc4ccc(Cl)cc4)CC3)nc21,6.5 µM
6,CCn1cc(C(=O)O)c(=O)c2cnc(N3CCN(C(=S)NC(=O)c4cccc(C)c4)CC3)nc21,19 µM (inactive)
